FGF22 binding: FGF22 (human) thermal shift binding; Q9HCT0; recombinant FGF22 thermal shift, SYPRO orange fluorescence; percent of sucrose octasulfate shift, DMSO zero; activity (Tm shift, normalised), % at 9.99 µM; 340,000 tested, 1.5% active; AID 651658;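 active means mean Tm shift, scaled 0 neutral to 100 positive control, at about 1.3% or above, every replicate too, limit read from the data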
Target sequence (Q9HCT0 whole entry, looked up): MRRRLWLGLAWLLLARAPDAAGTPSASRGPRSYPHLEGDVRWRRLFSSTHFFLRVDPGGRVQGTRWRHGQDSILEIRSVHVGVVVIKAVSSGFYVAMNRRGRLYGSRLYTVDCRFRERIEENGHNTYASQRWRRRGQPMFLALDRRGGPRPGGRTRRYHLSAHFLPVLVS
SIRT5 block: inhibitors of human sirtuin-5 desuccinylase. Q9NXA8. Purified SirT5, succinyl-peptide AMC, trypsin-coupled fluorescence. inhibition, % at 15 µM. 330,000 tested, 1.1% active. AID 652115; in the data active means inhibition above about 15%
FN deposition inh: fibronectin deposition inhibition | AH1F fibroblasts, Alexa488-fibronectin deposition fluorescence, overnight | AID 743247 | inhibition, % at 12.6 µM | 350,000 tested, 0.086% active;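 active means mean inhibition across replicates of 30% or more, regardless of how many single replicates reach that level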
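Schedule: 1 h cell adhesion before compound, then overnight fibronectin incubation; test system: AH1F fibroblast monolayer depositing Alexa488-labelled fibronectin into matrix; quantity: 10000 AH1F cells per well; probe or stimulus: fluorescent fibronectin at 24 nM final; signal: fluorescence, ex 485 nm, em 525 nm; evaluation: percent inhibition as loss of matrix-bound fibronectin fluorescence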
ERAP1 inh: inhibitors of human ERAP1 aminopeptidase | inhibition, % at 10.7 µM | AID 652197 | recombinant ERAP1, Leu-AMC fluorescence, 60 min | 340,000 tested, 0.15% active | Q9NZ08;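 active means mean replicate inhibition of at least 30%, or all replicates individually reaching that 30% level; inactive means mean below 30% and not every replicate reaching it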
PGC1a acetyl inh: modulators of PGC1a acetylation; U2OS PGC1a acetylation, AlphaScreen anti-acetyl-lysine; with virally co-expressed GCN5 acetyltransferase; inhibition, % at 15.6 µM; 350,000 tested, 0.17% active; AID 651687;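 active means every replicate shows inhibition of at least 40%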
Hits are given with their value; i = inactive; nt = not tested or not shown; ! = a repeat was not active. Only some compounds are listed: those with a hit (about 2.2% of all), similar ones and a draw of the others.

SMILES	FGF22 binding	SIRT5 block	FN deposition inh	ERAP1 inh	PGC1a acetyl inh
COc1cc(OC)cc(C(=O)N2CCN(Cc3ccccc3Br)CC2)c1	43	i	i	i	nt
CCCCOc1ccc(C(O)C(CN2CCOCC2)c2ccccc2)cc1 (stereo not given)	i	15	i	i	i
COC(=O)c1c(C)cc(O)cc1O	i	i	nt	i	i
CCCNC(=O)N1C[C@@H]2[C@H](c3ccccc31)[C@H](CO)N2C(=O)c1ccccc1	nt	i	nt	nt	i
C[C@H]1CCCCO[C@@H](CN(C)Cc2ccncc2)[C@@H](C)CN([C@@H](C)CO)C(=O)c2cc(NS(=O)(=O)c3ccccc3)ccc2O1	i	i	i	i	i
C[C@@H]1CN([C@H](C)CO)C(=O)c2cc(C#Cc3ccncc3)cnc2O[C@H]1CN(C)CC1CCOCC1	i	i	i	i	i
O=C(CCNC(=O)C1CCN(S(=O)(=O)c2ccccc2)CC1)NCc1cccnc1	43	nt	i	i	i
Cc1ccc(S(=O)(=O)Oc2cccc([N+](=O)[O-])c2)cc1	44	nt	i	i	i
COCC(=O)Nc1ccc2c(c1)[C@@H]1C[C@H](CC(=O)NCCN3CCCCC3)O[C@@H](CO)[C@@H]1O2	i	i	i	i	i
C=CCn1c(=O)/c(=C/c2ccc(C)o2)s/c1=C(/C#N)C(=O)c1ccccc1	nt	nt	i	nt	i
CC(c1ccon1)N(C)Cc1c(C(=O)N(C)Cc2ccccc2)nc2ccccn12 (stereo not given)	43.1	i	nt	i	i
CCC(=O)N(C)C[C@H]1Oc2ncc(-c3ccc(C(=O)N(C)C)cc3)cc2C(=O)N([C@H](C)CO)C[C@H]1C	i	i	nt	i	i
COC(=O)C1(Cc2cc(-c3cccc(Br)c3)no2)CCN(C(=O)OC(C)(C)C)CC1	i	i	i	i	i
O=C(CCS(=O)(=O)c1ccccc1)N1CCCc2ccccc21	i	17	i	i	i
COc1cc(C(=O)NNC(=O)C2CCC2)cc(OC)c1OC	i	25	i	i	nt
CCCN1C[C@@H](C)[C@H](OC)CN(C)C(=O)c2cc(NC(=O)c3ccccc3F)ccc2OC[C@@H]1C	i	i	i	i	i
COc1ccc(C(=O)NC(=S)Nc2ccc(CN3CCOCC3)cc2)cc1Br	i	16	i	i	i
COc1ccc(C(=O)NC(=S)Nc2ccc(CN3CCOCC3)cc2)cc1	i	i	i	i	i
O=C(NCc1ccc2c(c1)OCO2)C(=O)NCC1OCCN1S(=O)(=O)c1ccc(Br)cc1 (stereo not given)	i	i	i	i	nt
COc1ccc(CN(C)C[C@@H]2Oc3c(NS(=O)(=O)c4ccc(F)cc4)cccc3C(=O)N([C@H](C)CO)C[C@@H]2C)cc1	i	i	nt	i	i
CNC(=O)C[C@H]1CC[C@H]2[C@@H](COc3ccc(NC(=O)NC4CCCC4)cc3C(=O)N2C)O1	i	i	i	i	i
CCC(C)(C)NC(=O)CN(C(=O)c1csnn1)c1ccccc1-c1ccccc1	43	i	i	i	i
C[C@H](CO)N1C[C@H](C)[C@H](CN(C)Cc2ccc(C(=O)O)cc2)Oc2ccc(NC(=O)C3CC3)cc2C1=O	i	i	nt	i	i
CC(=O)N1CCN(Cc2nc(-c3cccc(Cl)c3)no2)CC1	43	i	i	i	nt
Cn1cnc(CCNC(=O)C[C@H]2CC[C@@H]3[C@H](COC[C@H](O)CN3C(=O)Nc3ccc(Cl)cc3)O2)c1	i	i	i	i	i
Cc1nc(S/C(=C\c2ccc(-c3ccc(C(=O)O)c(Cl)c3)o2)C(=O)O)n[nH]1	i	28	i	i	i

Source: PubChem
